Data reported in ChEMBL document CHEMBL3860048 (J Med Chem, 2016).
Active and inactive are the calls of the source. The rule behind the calls is not given here. Where a SMILES comes first, the peptide text is derived from it. [ ]: non-standard residue; d: D form. Phe(4-Cl) = N[C@@H](Cc1ccc(Cl)cc1)C(=O)O; Phe(3-F) = N[C@@H](Cc1cccc(F)c1)C(=O)O; Phe(2-F) = N[C@@H](Cc1ccccc1F)C(=O)O; Arg(Me) = CNC(=N)NCCC[C@H](N)C(=O)O; Pip = O=C(O)[C@@H]1CCCCN1; NMeA = CN[C@@H](C)C(=O)O; Thz = O=C(O)[C@@H]1CSCN1; dNMeA = CN[C@H](C)C(=O)O; Aze = O=C(O)[C@@H]1CCN1; 2Abz = Nc1ccccc1C(=O)O; Aib = CC(C)(N)C(=O)O; azaGly = NNC(=O)O; βAla = NCCC(=O)O; Sar = CNCC(=O)O

Key:
KiSS-1 receptor [1] = molecular target: KiSS-1 receptor (Homo sapiens, UniProt Q969F8); assay: Agonist activity at human KISS1R expressed in CHO/dhfr cells assessed as increase in intracellular Ca2+ levels measured for 180 secs by Fluo 3-AM dye based FLIPR assay; type: functional, cell-based
KiSS-1 receptor (Homo sapiens, UniProt Q969F8), sequence (Q969F8 whole entry): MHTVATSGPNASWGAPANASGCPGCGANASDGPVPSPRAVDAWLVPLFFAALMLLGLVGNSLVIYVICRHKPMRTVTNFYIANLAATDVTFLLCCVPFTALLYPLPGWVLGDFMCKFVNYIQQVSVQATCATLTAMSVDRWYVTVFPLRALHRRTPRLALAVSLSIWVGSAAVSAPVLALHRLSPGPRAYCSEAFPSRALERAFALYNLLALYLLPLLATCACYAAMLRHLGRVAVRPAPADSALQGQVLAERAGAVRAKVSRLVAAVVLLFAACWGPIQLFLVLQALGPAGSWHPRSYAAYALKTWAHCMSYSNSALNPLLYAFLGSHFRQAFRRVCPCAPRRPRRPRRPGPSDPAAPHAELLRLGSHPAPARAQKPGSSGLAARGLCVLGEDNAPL
How it was run: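 CHO cells expressing human KISS1R; FLIPR recording of ligand-induced [Ca2+]i rise over time. Maximum response taken and expressed as percent of the response to a maximal concentration of metastin(45-54). EC50 = concentration giving half-maximal mobilization, from nonlinear regression of smoothed data. Reported as ratio to the metastin(45-54) EC50.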

KiSS-1 receptor [2] = molecular target: KiSS-1 receptor (Rattus norvegicus, UniProt Q924U1); assay: Agonist activity at rat KISS1R expressed in CHO/dhfr cells assessed as increase in intracellular Ca2+ levels measured for 180 secs by Fluo 3-AM dye based FLIPR assay; type: functional, cell-based
KiSS-1 receptor (Rattus norvegicus, UniProt Q924U1), sequence (Q924U1 whole entry): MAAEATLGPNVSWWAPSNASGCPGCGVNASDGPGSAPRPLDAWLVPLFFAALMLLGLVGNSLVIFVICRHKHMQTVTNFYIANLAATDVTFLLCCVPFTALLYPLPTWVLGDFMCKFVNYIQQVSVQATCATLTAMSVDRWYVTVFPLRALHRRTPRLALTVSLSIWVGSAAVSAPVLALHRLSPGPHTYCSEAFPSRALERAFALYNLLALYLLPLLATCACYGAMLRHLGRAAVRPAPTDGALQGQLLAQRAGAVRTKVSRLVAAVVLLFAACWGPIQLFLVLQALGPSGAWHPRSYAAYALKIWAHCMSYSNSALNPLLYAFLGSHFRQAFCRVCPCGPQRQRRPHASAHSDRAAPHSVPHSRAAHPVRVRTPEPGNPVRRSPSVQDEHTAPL

Rattus norvegicus = assay: Inhibition of testosterone levels in CD(SD) rat assessed as plasma testosterone level <0.04 ng/ml at 0.03 nmol/hr, sc administered continuously for 6 days through alzet osmotic pump measured after 6 days by radio-immunoassay; type: functional, organism-based

| SMILES | EC50 (KiSS-1 receptor [1]) | EC50 (KiSS-1 receptor [2]) | inhibition (Rattus norvegicus) |
| --- | --- | --- | --- |
| CNC(=N)NCCC[C@H](NC(=O)[C@H](CC(C)C)NC(=O)NNC(=O)[C@H](Cc1ccccc1)NC(=O)[C@@H](NC(=O)[C@H](CC(N)=O)NC(=O)[C@@H]1CSCN1C(=O)[C@@H](Cc1ccc(O)cc1)NC(C)=O)[C@@H](C)O)C(=O)N[C@@H](Cc1c[nH]c2ccccc12)C(N)=O (Ac-[dY][Thz]NTF[azaGly]L[Arg(Me)]W-NH2) | 2.3 nM | 23 nM | – |
| CNC(=N)NCCC[C@H](NC(=O)[C@H](CC(C)C)NC(=O)NNC(=O)[C@H](Cc1ccccc1)NC(=O)[C@@H](NC(=O)[C@H](CC(N)=O)NC(=O)c1ccccc1NC(=O)[C@@H](Cc1ccc(O)cc1)NC(C)=O)[C@@H](C)O)C(=O)N[C@@H](Cc1c[nH]c2ccccc12)C(N)=O (Ac-[dY][2Abz]NTF[azaGly]L[Arg(Me)]W-NH2) | 5.2 nM | 47 nM | – |
| CNC(=N)NCCC[C@H](NC(=O)[C@H](CC(C)C)NC(=O)NNC(=O)[C@H](Cc1ccccc1)NC(=O)[C@@H](NC(=O)[C@H](CC(N)=O)NC(=O)[C@@H](C)N(C)C(=O)[C@@H](Cc1ccc(O)cc1)NC(C)=O)[C@@H](C)O)C(=O)N[C@@H](Cc1c[nH]c2ccccc12)C(N)=O (Ac-[dY][dNMeA]NTF[azaGly]L[Arg(Me)]W-NH2) | 1.8 nM | 7.3 nM | – |
| CNC(=N)NCCC[C@H](NC(=O)[C@H](CC(C)C)NC(=O)NNC(=O)[C@H](Cc1cccc(F)c1)NC(=O)[C@@H](NC(=O)[C@H](CC(N)=O)NC(=O)[C@H](Cc1c[nH]c2ccccc12)NC(=O)[C@@H](Cc1ccc(O)cc1)NC(C)=O)[C@@H](C)O)C(=O)N[C@@H](Cc1c[nH]c2ccccc12)C(N)=O (Ac-[dY]WNT[Phe(3-F)][azaGly]L[Arg(Me)]W-NH2) | 0.073 nM | 1.2 nM | – |
| CNC(=N)NCCC[C@H](NC(=O)[C@H](CC(C)C)NC(=O)NNC(=O)[C@H](Cc1ccccc1)NC(=O)[C@@H](NC(=O)[C@H](CC(N)=O)NC(=O)[C@H](C)NC(=O)[C@@H](Cc1ccc(O)cc1)NC(C)=O)[C@@H](C)O)C(=O)N[C@@H](Cc1c[nH]c2ccccc12)C(N)=O | 1.2 nM | 6 nM | – |
| CNC(=N)NCCC[C@H](NC(=O)[C@H](CC(C)C)NC(=O)NNC(=O)[C@H](Cc1ccc(Cl)cc1)NC(=O)[C@@H](NC(=O)[C@H](CC(N)=O)NC(=O)[C@@H](Cc1c[nH]c2ccccc12)NC(=O)[C@@H](Cc1ccc(O)cc1)NC(C)=O)[C@@H](C)O)C(=O)N[C@@H](Cc1c[nH]c2ccccc12)C(N)=O (Ac-[dY][dW]NT[Phe(4-Cl)][azaGly]L[Arg(Me)]W-NH2) | 0.56 nM | 2.8 nM | – |
| CNC(=N)NCCC[C@H](NC(=O)[C@H](CC(C)C)NC(=O)NNC(=O)[C@H](Cc1ccccc1)NC(=O)[C@@H](NC(=O)[C@H](CC(N)=O)NC(=O)[C@@H]1CCCCN1C(=O)[C@@H](Cc1ccc(O)cc1)NC(C)=O)[C@@H](C)O)C(=O)N[C@@H](Cc1c[nH]c2ccccc12)C(N)=O (Ac-[dY][Pip]NTF[azaGly]L[Arg(Me)]W-NH2) | 2.8 nM | 17 nM | – |
| CNC(=N)NCCC[C@H](NC(=O)[C@H](CC(C)C)NC(=O)NNC(=O)[C@H](Cc1ccc(F)cc1)NC(=O)[C@@H](NC(=O)[C@H](CC(N)=O)NC(=O)[C@@H](Cc1c[nH]c2ccccc12)NC(=O)[C@@H](Cc1ccc(O)cc1)NC(C)=O)[C@@H](C)O)C(=O)N[C@@H](Cc1c[nH]c2ccccc12)C(N)=O | 1.9 nM | 4.7 nM | Active |
| CNC(=N)NCCC[C@H](NC(=O)[C@H](CC(C)C)NC(=O)NNC(=O)[C@H](Cc1ccccc1)NC(=O)[C@@H](NC(=O)[C@H](CC(N)=O)NC(=O)CCNC(=O)[C@@H](Cc1ccc(O)cc1)NC(C)=O)[C@@H](C)O)C(=O)N[C@@H](Cc1c[nH]c2ccccc12)C(N)=O (Ac-[dY][βAla]NTF[azaGly]L[Arg(Me)]W-NH2) | 3.3 nM | 11 nM | – |
| CNC(=N)NCCC[C@H](NC(=O)[C@H](CC(C)C)NC(=O)NNC(=O)[C@H](Cc1ccccc1)NC(=O)[C@@H](NC(=O)[C@H](CC(N)=O)NC(=O)[C@H](CCCCN)NC(=O)[C@@H](Cc1ccc(O)cc1)NC(C)=O)[C@@H](C)O)C(=O)N[C@@H](Cc1c[nH]c2ccccc12)C(N)=O | 1.6 nM | 6.8 nM | Active |
| CNC(=N)NCCC[C@H](NC(=O)[C@H](CC(C)C)NC(=O)NNC(=O)[C@H](Cc1ccccc1)NC(=O)[C@@H](NC(=O)[C@H](CC(N)=O)NC(=O)[C@@H]1Cc2ccccc2CN1C(=O)[C@@H](Cc1ccc(O)cc1)NC(C)=O)[C@@H](C)O)C(=O)N[C@@H](Cc1c[nH]c2ccccc12)C(N)=O | 0.49 nM | 7 nM | – |
| CNC(=N)NCCC[C@H](NC(=O)[C@H](CC(C)C)NC(=O)NNC(=O)[C@H](Cc1ccccc1F)NC(=O)[C@@H](NC(=O)[C@H](CC(N)=O)NC(=O)[C@@H](Cc1c[nH]c2ccccc12)NC(=O)[C@@H](Cc1ccc(O)cc1)NC(C)=O)[C@@H](C)O)C(=O)N[C@@H](Cc1c[nH]c2ccccc12)C(N)=O (Ac-[dY][dW]NT[Phe(2-F)][azaGly]L[Arg(Me)]W-NH2) | 0.65 nM | 1.8 nM | – |
| CNC(=N)NCCC[C@H](NC(=O)[C@H](CC(C)C)NC(=O)NNC(=O)[C@H](Cc1ccccc1)NC(=O)[C@@H](NC(=O)[C@H](CC(N)=O)NC(=O)[C@H]1CCCN(C(=O)[C@@H](Cc2ccc(O)cc2)NC(C)=O)C1)[C@@H](C)O)C(=O)N[C@@H](Cc1c[nH]c2ccccc12)C(N)=O | 5.5 nM | 45 nM | – |
| CNC(=N)NCCC[C@H](NC(=O)[C@H](CC(C)C)NC(=O)NNC(=O)[C@H](Cc1ccccc1)NC(=O)[C@@H](NC(=O)[C@H](CC(N)=O)NC(=O)[C@@H]1CCN1C(=O)[C@@H](Cc1ccc(O)cc1)NC(C)=O)[C@@H](C)O)C(=O)N[C@@H](Cc1c[nH]c2ccccc12)C(N)=O (Ac-[dY][Aze]NTF[azaGly]L[Arg(Me)]W-NH2) | 1.9 nM | 16 nM | Active |
| CNC(=N)NCCC[C@H](NC(=O)[C@H](CC(C)C)NC(=O)NNC(=O)[C@H](Cc1cccc(F)c1)NC(=O)[C@@H](NC(=O)[C@H](CC(N)=O)NC(=O)CNC(=O)[C@@H](Cc1ccc(O)cc1)NC(C)=O)[C@@H](C)O)C(=O)N[C@@H](Cc1c[nH]c2ccccc12)C(N)=O (Ac-[dY]GNT[Phe(3-F)][azaGly]L[Arg(Me)]W-NH2) | 1.1 nM | 7.4 nM | – |
| CNC(=N)NCCC[C@H](NC(=O)[C@H](CC(C)C)NC(=O)NNC(=O)[C@H](Cc1ccccc1)NC(=O)[C@@H](NC(=O)[C@H](CC(N)=O)NC(=O)C1CN(C(=O)[C@@H](Cc2ccc(O)cc2)NC(C)=O)C1)[C@@H](C)O)C(=O)N[C@@H](Cc1c[nH]c2ccccc12)C(N)=O | 2.3 nM | 15 nM | – |
| CNC(=N)NCCC[C@H](NC(=O)[C@H](CC(C)C)NC(=O)NNC(=O)[C@H](Cc1ccccc1)NC(=O)[C@@H](NC(=O)[C@H](CC(N)=O)NC(=O)[C@@H](C)NC(=O)[C@@H](Cc1ccc(O)cc1)NC(C)=O)[C@@H](C)O)C(=O)N[C@@H](Cc1c[nH]c2ccccc12)C(N)=O | 2.7 nM | 16 nM | – |
| CNC(=N)NCCC[C@H](NC(=O)[C@H](CC(C)C)NC(=O)NNC(=O)[C@H](Cc1ccccc1)NC(=O)[C@@H](NC(=O)[C@H](CC(N)=O)NC(=O)[C@H]1CCCN1C(=O)[C@@H](Cc1ccc(O)cc1)NC(C)=O)[C@@H](C)O)C(=O)N[C@@H](Cc1c[nH]c2ccccc12)C(N)=O | 5.8 nM | 110 nM | – |
| CNC(=N)NCCC[C@H](NC(=O)[C@H](CC(C)C)NC(=O)NNC(=O)[C@H](Cc1ccccc1)NC(=O)[C@@H](NC(=O)[C@H](CC(N)=O)NC(=O)[C@@H](CC(C)C)NC(=O)[C@@H](Cc1ccc(O)cc1)NC(C)=O)[C@@H](C)O)C(=O)N[C@@H](Cc1c[nH]c2ccccc12)C(N)=O | 2 nM | 12 nM | Active |
| CNC(=N)NCCC[C@H](NC(=O)[C@H](CC(C)C)NC(=O)NNC(=O)[C@H](Cc1cccc(F)c1)NC(=O)[C@@H](NC(=O)[C@H](CC(N)=O)NC(=O)C(C)(C)NC(=O)[C@@H](Cc1ccc(O)cc1)NC(C)=O)[C@@H](C)O)C(=O)N[C@@H](Cc1c[nH]c2ccccc12)C(N)=O (Ac-[dY][Aib]NT[Phe(3-F)][azaGly]L[Arg(Me)]W-NH2) | 1.2 nM | 7 nM | – |
| CNC(=N)NCCC[C@H](NC(=O)[C@H](CC(C)C)NC(=O)NNC(=O)[C@H](Cc1cccc(F)c1)NC(=O)[C@@H](NC(=O)[C@H](CC(N)=O)NC(=O)[C@@H](Cc1c[nH]c2ccccc12)NC(=O)[C@@H](Cc1ccc(O)cc1)NC(C)=O)[C@@H](C)O)C(=O)N[C@@H](Cc1c[nH]c2ccccc12)C(N)=O (Ac-[dY][dW]NT[Phe(3-F)][azaGly]L[Arg(Me)]W-NH2) | 1.4 nM | 4.8 nM | – |
| CNC(=N)NCCC[C@H](NC(=O)[C@H](CC(C)C)NC(=O)NNC(=O)[C@H](Cc1ccccc1)NC(=O)[C@@H](NC(=O)[C@H](CC(N)=O)NC(=O)[C@H](CCC(=O)O)NC(=O)[C@@H](Cc1ccc(O)cc1)NC(C)=O)[C@@H](C)O)C(=O)N[C@@H](Cc1c[nH]c2ccccc12)C(N)=O | 2.8 nM | 11 nM | Active |
| CNC(=N)NCCC[C@H](NC(=O)[C@H](CC(C)C)NC(=O)NNC(=O)[C@H](Cc1ccccc1)NC(=O)[C@@H](NC(=O)[C@H](CC(N)=O)NC(=O)CN(C)C(=O)[C@@H](Cc1ccc(O)cc1)NC(C)=O)[C@@H](C)O)C(=O)N[C@@H](Cc1c[nH]c2ccccc12)C(N)=O (Ac-[dY][Sar]NTF[azaGly]L[Arg(Me)]W-NH2) | 4.9 nM | 20 nM | – |
| CNC(=N)NCCC[C@H](NC(=O)[C@H](CC(C)C)NC(=O)NNC(=O)[C@H](Cc1ccccc1)NC(=O)[C@@H](NC(=O)[C@H](CC(N)=O)NC(=O)[C@H](C)N(C)C(=O)[C@@H](Cc1ccc(O)cc1)NC(C)=O)[C@@H](C)O)C(=O)N[C@@H](Cc1c[nH]c2ccccc12)C(N)=O (Ac-[dY][NMeA]NTF[azaGly]L[Arg(Me)]W-NH2) | 4.4 nM | 43 nM | – |
